In ChEMBL document CHEMBL1146591, “New polyhydroxy sterols: proteasome inhibitors from a marine sponge Acanthodendrilla sp” (J Nat Prod, 2003):
Values after ≈ are worked out from the molar mass of the structure shown. Active and inactive are the calls of the source. The calls are words filed in the database; no cut-off is given here.

Legend:
HeLa = experiment: Cytotoxicity against human HeLa cells after 3 days by MTT assay; assay type: functional, cell-based; conditions: 72 h
Procedure, shortened: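 HeLa cells grown in DMEM with 10% fetal calf serum, penicillin and streptomycin, 37 °C, 5% CO2. Seeded at 3 × 10^3 cells/well, precultured 1 day, then given compounds at various concentrations for 3 days at 37 °C. MTT (0.2 mg/mL in medium) added for 4 h, then DMSO, and OD read at 570 nm.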

Rattus norvegicus = species: Rattus norvegicus; experiment: Inhibition of chymotrypsin like activity of partially purified rat liver proteasome at 100 ug/mL; assay type: subcellular
Procedure, shortened: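 Enzyme: proteasome-enriched pellet from rat liver (300 000g, 2 h). Preincubated with test material 10 min at 30 °C in 50 mM Tris-HCl pH 7.8, 1 mM DTT, 5 mM EDTA, 0.02% SDS. Then 0.05 mM Suc-LLVY-MCA added for 1 h at 30 °C. Stopped with 10% SDS and AMC fluorescence read (ex 380/em 460 nm).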

[1] = Inhibition of chymotrypsin like activity of partially purified rat liver proteasome; assay type: subcellular
Procedure, shortened: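 Enzyme: proteasome-enriched pellet from rat liver homogenate (300 000g, 2 h). Preincubated with inhibitor 10 min at 30 °C in 50 mM Tris-HCl pH 7.8, 1 mM DTT, 5 mM EDTA, 0.02% SDS. Then 0.05 mM Suc-LLVY-MCA added, 1 h at 30 °C, stopped with 10% SDS, AMC fluorescence read (ex 380/em 460 nm). IC50 from duplicate measurements.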

Activity (Rattus norvegicus) | IC50 [1] | Compound | IC50 (HeLa)
inactive | – | C/C=C(\C[C@@H](O)[C@@H](C)[C@H]1CC[C@H]2C3=C[C@H](OC(C)=O)[C@H]4[C@@H](OC(C)=O)[C@@H](OC(C)=O)CC[C@]4(C)[C@@]3(O)CC[C@]12C)C(C)C [AGOSTEROL E3] | 14 µg/mL (≈ 23.2 µM)
– | 10 µg/mL (≈ 19.3 µM) | CC(=O)O[C@@H]1[C@@H]2[C@@H](OC(C)=O)C=C3[C@H](CC[C@]4(C)[C@@H]([C@H](C)[C@H](O)CCC(C)C)CC[C@@H]34)[C@@]2(C)CC[C@@H]1O [AGOSTEROL C] | 22 µg/mL (≈ 42.4 µM)
– | 100 µg/mL (≈ 173 µM) | CC(=O)O[C@@H]1[C@@H]2[C@@H](OC(C)=O)C=C3[C@H]([C@H](OC(C)=O)C[C@]4(C)[C@@H]([C@H](C)[C@H](O)CCC(C)C)CC[C@@H]34)[C@@]2(C)CC[C@@H]1O [AGOSTEROL G] | 8.8 µg/mL (≈ 15.3 µM)
– | 23 µg/mL (≈ 43 µM) | CC(=O)O[C@@H]1[C@@H]2[C@@H](OC(C)=O)C=C3[C@H](CC[C@]4(C)[C@@H]([C@@](C)(O)[C@H](O)CCC(C)C)CC[C@@H]34)[C@@]2(C)CC[C@@H]1O [AGOSTEROL C2] | > 25 µg/mL
inactive | – | CC(=O)O[C@@H]1[C@@H]2[C@@H](OC(C)=O)C=C3[C@@H]4CC[C@H]([C@H](C)[C@H](O)CCC(C)C)[C@@]4(C)CC[C@]3(O)[C@@]2(C)CC[C@@H]1OC(C)=O [AGOSTEROL E] | 25 µg/mL (≈ 43.3 µM)
– | 90 µg/mL (≈ 156 µM) | CC(=O)O[C@@H]1[C@@H]2[C@@H](OC(C)=O)C=C3[C@H](CC[C@]4(C)[C@@H]([C@@](C)(O)[C@H](O)CCC(C)C)CC[C@@H]34)[C@@]2(C)CC[C@@H]1OC(C)=O [AGOSTEROL D2] | 23 µg/mL (≈ 39.9 µM)
– | 35 µg/mL (≈ 65.5 µM) | CC(=O)O[C@@H]1[C@@H]2[C@@H](OC(C)=O)C=C3[C@H]([C@H](O)C[C@]4(C)[C@@H]([C@H](C)[C@H](O)CCC(C)C)CC[C@@H]34)[C@@]2(C)CC[C@@H]1O [AGOSTEROL F] | 16 µg/mL (≈ 29.9 µM)
– | 20 µg/mL (≈ 36.6 µM) | C=C(CC(O)C(C)(O)[C@H]1CC[C@H]2C3=C[C@H](OC(C)=O)[C@H]4[C@@H](OC(C)=O)[C@@H](O)CC[C@]4(C)[C@H]3CC[C@]12C)C(C)C (stereo not given in full) [AGOSTEROL C7] | > 25 µg/mL
inactive | – | C/C=C(\C[C@@H](O)[C@@H](C)[C@H]1CC[C@H]2C3=C[C@H](OC(C)=O)[C@H]4[C@@H](OC(C)=O)[C@@H](OC(C)=O)CC[C@]4(C)[C@H]3[C@H](O)C[C@]12C)C(C)C [AGOSTEROL A3] | 10 µg/mL (≈ 16.6 µM)

Compound | Activity (Rattus norvegicus) | IC50 [1] | IC50 (HeLa)
CC(=O)O[C@@H]1[C@@H]2[C@@H](OC(C)=O)C=C3[C@H]([C@H](O)C[C@]4(C)[C@@H]([C@H](C)[C@H](O)CCC(C)C)CC[C@@H]34)[C@@]2(C)CC[C@@H]1OC(C)=O [AGOSTEROL A] | – | 50 µg/mL (≈ 86.7 µM) | 25 µg/mL (≈ 43.3 µM)
